Each structure is given as a SMILES string. Bounds are passed on as bounds.

System in one assay: not listed separately
The assay is described as follows: Inhibition of human platelet cAMP Phosphodiesterase. The format is functional.
Conditions: not given
The essentials:
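Low-Km cAMP phosphodiesterase from human platelets, prepared and assayed per an earlier method. Result expressed as IC50, the μM concentration inhibiting enzyme activity by 50%.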
Take `CCOC(=O)c1c(C)cc2cnn(-c3ccccc3)c(=O)c2c1C`: the IC50 worked out at 10 µM.

In turn, `CCOC(=O)c1c(C)cc2cnn(-c3ccccc3Cl)c(=O)c2c1C` gave an IC50 of 34 µM.

`COc1ccc(Cc2nccc3cc(OC)c(OC)cc23)cc1OC` [PAPAVERINE]: the IC50 worked out at 0.55 µM.

The species entered for a further assay is Oryctolagus cuniculus. The assay is described as follows: Inhibition of arachidonic acid induced platelet aggregation in rabbit platelet rich plasma. The class given is functional. The note with it: read-out: ED50 (the source's name). The essentials: (§1)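 Rabbit blood drawn from the carotid artery (pentobarbital anaesthesia, 35 mg/kg iv) into 3.8% sodium citrate (1/10 volume). PRP obtained by spinning at 150g for 15 min; 3.5-4.5 × 10^5 platelets/μL. Compound in Me2SO (≤0.5% final) preincubated 3 min at 37 °C with 1200 rpm stirring. Aggregation then started with 137 μM AA (final) and read turbidimetrically. Inhibition = maximum deflection relative to vehicle; ED50 range from three experiments.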
For the compound `CCOC(=O)c1ccc(-n2ncc3cc(C)c(C(=O)OCC)c(C)c3c2=O)cc1`, the EC50 is no less than 50 µM.

On to `CCOC(=O)c1c(C)cc2cnn(-c3ccc(F)cc3)c(=O)c2c1C`, for which the EC50 is no less than 50 µM.

`CCOC(=O)c1c(C)cc2cnn(-c3ccc(NC(C)=O)cc3)c(=O)c2c1C`: the EC50 is no less than 50 µM.

For the compound `CCOC(=O)c1c(C)cc2cnn(-c3cccc(OC)c3)c(=O)c2c1C`, the EC50 was no less than 50 µM.

As for `COc1ccc(-n2ncc3cc(OC)c(OC)cc3c2=O)cc1OC`, the EC50 was no less than 100 µM.

Take `CCOC(=O)c1c(C)cc2cnn(-c3ccc(S(C)(=O)=O)cc3)c(=O)c2c1C`: the EC50 is no less than 50 µM.

Take `COc1cc2cnn(-c3ccccc3Cl)c(=O)c2cc1OC`: the EC50 was no less than 100 µM.

For the compound `CCOC(=O)c1c(C)cc2cnn(-c3ccc(OC)c(OC)c3)c(=O)c2c1C`, the EC50 was no less than 50 µM.

Turning to `CCOC(=O)c1c(C)cc2cnn(-c3ccc(C)c(Cl)c3)c(=O)c2c1C`, the EC50 is no less than 50 µM.

As to `CCOC(=O)c1c(C)cc2cnn(-c3ccc([N+](=O)[O-])cc3)c(=O)c2c1C`, the EC50 is no less than 50 µM.

On to `CCOC(=O)c1c(C)cc2cnn(-c3ccc(C(=O)O)cc3)c(=O)c2c1C`, for which the EC50 is no less than 50 µM.

Consider `COc1ccc(-n2ncc3cc(OC)c(OC)cc3c2=O)cc1`, for which the EC50 was no less than 100 µM.

Take `COc1cc2cnn(-c3ccccc3)c(=O)c2cc1OC`: the EC50 is no less than 100 µM.

The species entered for another assay is Oryctolagus cuniculus. Briefly: Inhibition of arachidonic acid induced platelet aggregation in rabbit platelet rich plasma, range 50-100. The format is functional. Particulars: read-out: ED50 (the source's name). The essentials:
as §1
For `CCOC(=O)c1c(C)cc2cnn(-c3cccc(C)c3)c(=O)c2c1C`, the EC50 was 50 µM.

The species named for the next assay is Oryctolagus cuniculus. The assay is described as follows: Inhibition of arachidonic acid induced platelet aggregation in rabbit platelet rich plasma, range 5-10. The class given is functional. The note with it: read-out: ED50 (the source's name). In short, it runs like this: as §1
Take `CCOC(=O)c1c(C)cc2cnn(-c3ccc(OC)cc3)c(=O)c2c1C`: the EC50 worked out at 5 µM.

As for `CCOC(=O)c1c(C)cc2cnn(-c3ccccc3C)c(=O)c2c1C`, the EC50 was 5 µM.

For another assay, the species on record is Oryctolagus cuniculus. The assay is described as follows: Inhibition of arachidonic acid induced platelet aggregation in rabbit platelet rich plasma, range 25-50. The class given is functional. Particulars: read-out: ED50 (the source's name). The essentials: as §1
Turning to `CCOC(=O)c1c(C)cc2cnn(-c3ccc(C)cc3)c(=O)c2c1C`, the EC50 is 25 µM.

With `CCOC(=O)c1c(C)cc2cnn(-c3ccc(O)cc3)c(=O)c2c1C`, the EC50 was determined as 25 µM.

The species entered for another assay is Oryctolagus cuniculus. The assay is described as follows: Inhibition of arachidonic acid induced platelet aggregation in rabbit platelet rich plasma, range 2-5. The format is functional. The note with it: read-out: ED50 (the source's name). The essentials:
as §1
For the compound `CCOC(=O)c1c(C)cc2cnn(-c3ccccc3)c(=O)c2c1C`, the EC50 was found to be 2 µM.

In the case of `CCOC(=O)c1c(C)cc2cnn(-c3ccccc3Cl)c(=O)c2c1C`, the EC50 is 2 µM.

Take `CCOC(=O)c1c(C)cc2cnn(-c3ccccc3F)c(=O)c2c1C`: the EC50 was 2 µM.

In the case of `CCOC(=O)c1c(C)cc2cnn(-c3ccc(N)cc3)c(=O)c2c1C`, the EC50 is 2 µM.

The values are drawn from ChEMBL document CHEMBL1122612, “7-(Ethoxycarbonyl)-6,8-dimethyl-2-phenyl-1(2H)-phthalazinone derivatives: synthesis and inhibitory effects on platelet aggregation” (J Med Chem, 1984).
